Data reported in ChEMBL document CHEMBL4477203 (J Med Chem, 2016).
Numbered stars: 1 amine (or outer) side, 2 acyl side, 3 side chain; on linkers, the order of the positions; unused ones are H or OH. Bridge positions count the residues as written; N and C are the ends. Peptide text beside a SMILES is read from it. I, II: the chains in the order shown. Suberoyl = O=C(CCCCCCC(=O)[*:2])[*:1]

Assays:
[1] = target: T1, Neuropeptide Y receptor type 4 (Homo sapiens, UniProt P50391); experiment: Agonist activity at human NPY Y4 receptor expressed in CHO cells co-expressing Gqi5-mtAEQ assessed as induction of calcium mobilization by aequorin luminescence assay; format: functional, cell-based
T1 sequence (P50391 whole entry): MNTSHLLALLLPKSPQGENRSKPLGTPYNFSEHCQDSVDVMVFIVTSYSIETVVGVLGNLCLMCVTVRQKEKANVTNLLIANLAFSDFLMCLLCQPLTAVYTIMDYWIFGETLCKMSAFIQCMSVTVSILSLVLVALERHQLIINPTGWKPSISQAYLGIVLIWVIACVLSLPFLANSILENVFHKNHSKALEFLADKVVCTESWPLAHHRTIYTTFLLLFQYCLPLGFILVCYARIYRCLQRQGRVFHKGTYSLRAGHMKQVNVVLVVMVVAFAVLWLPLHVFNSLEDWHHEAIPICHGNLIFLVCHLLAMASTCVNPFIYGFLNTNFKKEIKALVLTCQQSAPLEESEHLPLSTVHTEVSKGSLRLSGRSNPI
How it was run: (§1)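 Luminescence was integrated as area under the curve and normalized to the response to 1 µM PP. Data are means ± SEM of at least 3 independent experiments, each run in triplicate.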

[2] = target: T1, Neuropeptide Y receptor type 4; experiment: Intrinsic activity at human NPY Y4 receptor expressed in CHO cells co-expressing Gqi5-mtAEQ assessed as induction of calcium mobilization by aequorin luminescence assay relative to pancreatic polypeptide; format: functional, cell-based; how it was run: as §1
[3] = target: T2, Neuropeptide Y receptor type 1 (Homo sapiens, UniProt P25929); experiment: Displacement of [3H]UR-MK136 from human NPY Y1 receptor expressed in human MCF7 cells by liquid scintillation counting; format: cell-based
T2 sequence (P25929 whole entry): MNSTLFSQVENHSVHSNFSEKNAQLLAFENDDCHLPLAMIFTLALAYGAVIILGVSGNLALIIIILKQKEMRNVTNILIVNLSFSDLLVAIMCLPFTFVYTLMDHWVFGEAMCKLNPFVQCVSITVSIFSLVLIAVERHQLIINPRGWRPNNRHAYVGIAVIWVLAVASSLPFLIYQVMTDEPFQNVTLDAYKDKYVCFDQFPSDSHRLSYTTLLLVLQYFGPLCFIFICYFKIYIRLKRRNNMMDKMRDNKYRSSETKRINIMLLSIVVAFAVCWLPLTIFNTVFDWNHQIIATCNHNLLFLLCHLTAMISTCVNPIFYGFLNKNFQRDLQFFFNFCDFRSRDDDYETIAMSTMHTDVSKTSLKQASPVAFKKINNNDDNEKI

[4] = target: T1, Neuropeptide Y receptor type 4; experiment: Agonist activity at human NPY Y4 receptor expressed in HEK293 cells co-expressing CRE-Luc gene assessed as inhibition of forskolin stimulated luciferase activity after 4.5 hrs by luminescence assay; format: functional, cell-based
How it was run: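 HEK293 cells stably co-transfected with a CRE-controlled firefly luciferase reporter and hY4R, tested in phenol-red-free DMEM, pH 7.4. The maximal inhibition by PP was set to 0% activity (α = 1.0). Data are means ± SEM of at least 3 experiments in triplicate.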

[5] = target: T3, Neuropeptide Y receptor type 2 (Homo sapiens, UniProt P49146); experiment: Displacement of [3H]propionyl-pNPY from human NPY Y2 receptor expressed in CHO cells co-expressing Gqi5-mtAEQ after 90 mins by liquid scintillation counting; format: cell-based
T3 sequence (P49146 whole entry): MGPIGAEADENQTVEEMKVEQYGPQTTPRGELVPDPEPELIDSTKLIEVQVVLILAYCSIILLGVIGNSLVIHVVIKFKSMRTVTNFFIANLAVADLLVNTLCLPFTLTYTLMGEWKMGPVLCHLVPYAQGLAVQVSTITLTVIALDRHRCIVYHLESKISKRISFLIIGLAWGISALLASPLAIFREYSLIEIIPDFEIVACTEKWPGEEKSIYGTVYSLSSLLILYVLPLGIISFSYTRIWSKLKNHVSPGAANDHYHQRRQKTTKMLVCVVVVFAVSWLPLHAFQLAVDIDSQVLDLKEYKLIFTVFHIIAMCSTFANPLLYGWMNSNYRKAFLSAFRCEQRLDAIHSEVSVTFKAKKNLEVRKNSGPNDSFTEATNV
How it was run: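 Adherent CHO-hY2R-Gqi5-mtAEQ cells in buffer I with 1% BSA and 0.1 mg/mL bacitracin at 22 °C. […] Incubation was 90 min, followed by two ice-cold washes, lysis and scintillation counting.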

[6] = target: T1, Neuropeptide Y receptor type 4; experiment: Displacement of [3H](2R,7R)-10 from human NPY Y4 receptor expressed in CHO cells co-expressing Gqi5-mtAEQ after 90 mins in presence of sodium-free HEPES buffer by liquid scintillation counting; format: cell-based
[7] = target: T1, Neuropeptide Y receptor type 4; experiment: Intrinsic activity at human NPY Y4 receptor expressed in HEK293 cells co-expressing CRE-Luc gene assessed as inhibition of forskolin stimulated luciferase activity after 4.5 hrs by luminescence assay relative to pancreatic polypeptide; format: functional, cell-based
How it was run: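 HEK293 cells stably co-transfected with a CRE-controlled firefly luciferase reporter and hY4R, tested in phenol-red-free DMEM, pH 7.4. […] The maximal inhibition by PP was set to 0% activity (α = 1.0). Data are means ± SEM of at least 3 experiments in triplicate.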

[8] = target: T4, Neuropeptide Y receptor type 5 (Homo sapiens, UniProt Q15761); experiment: Displacement of [3H]propionyl-pNPY from human NPY Y5 receptor expressed in human HEC1b cells after 120 mins by liquid scintillation counting; format: cell-based
T4 sequence (Q15761 whole entry): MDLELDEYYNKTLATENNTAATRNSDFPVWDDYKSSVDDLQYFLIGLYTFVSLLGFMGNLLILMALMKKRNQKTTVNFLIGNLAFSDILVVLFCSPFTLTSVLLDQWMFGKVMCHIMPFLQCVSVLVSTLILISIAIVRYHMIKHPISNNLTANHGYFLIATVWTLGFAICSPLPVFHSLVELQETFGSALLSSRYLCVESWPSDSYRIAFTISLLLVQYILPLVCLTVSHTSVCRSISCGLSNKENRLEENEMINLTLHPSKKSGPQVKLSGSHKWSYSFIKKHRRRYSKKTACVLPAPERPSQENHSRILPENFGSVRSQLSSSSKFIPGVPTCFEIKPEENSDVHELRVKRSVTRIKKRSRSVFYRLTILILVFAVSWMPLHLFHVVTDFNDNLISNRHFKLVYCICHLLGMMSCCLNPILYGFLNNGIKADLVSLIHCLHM
How it was run: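 Adherent HEC-1B-hY5 cells in buffer II with 1% BSA and 0.1 mg/mL bacitracin at 22 °C. […] Incubation was 120 min, followed by ice-cold washes, lysis and scintillation counting.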

[9] = target: T1, Neuropeptide Y receptor type 4; experiment: Displacement of [3H](2R,7R)-10 from human NPY Y4 receptor expressed in CHO cells co-expressing Gqi5-mtAEQ after 90 mins in presence of L-15 medium by liquid scintillation counting; format: cell-based

SMILES | EC50 ([1]; cho) | Intrinsic activity [2] | Ki ([3]; mcf7) | EC50 ([4]; hek293) | Ki ([5]; cho) | Ki ([6]; cho) | Intrinsic activity [7] | Ki [8] | Ki [6] | EC50 [1] | Ki [3] | EC50 [4] | Ki [5] | Ki [9]
CCC(=O)N[C@H](CCCC[C@@H](N)C(=O)N[C@H](Cc1ccc(O)cc1)C(=O)N[C@H](CCCNC(=N)N)C(=O)N[C@H](CC(C)C)C(=O)N[C@H](CCCNC(=N)N)C(=O)N[C@H](Cc1ccc(O)cc1)C(N)=O)C(=O)N[C@@H](Cc1ccc(O)cc1)C(=O)N[C@@H](CCCNC(=N)N)C(=O)N[C@@H](CC(C)C)C(=O)N[C@@H](CCCNC(=N)N)C(=O)N[C@@H](Cc1ccc(O)cc1)C(N)=O | 0.059 µM | 0.7 | 0.29 µM | 0.027 µM | 0.75 µM | 0.0028 µM | 0.98 | 0.4 µM |  |  |  |  |  | 
CC[C@H](C)[C@H](N)C(=O)N[C@H]1CCC(=O)NC[C@@H](C(=O)N[C@@H](Cc2ccc(O)cc2)C(=O)N[C@@H](CCCN=C(N)N)C(=O)N[C@@H](CC(C)C)C(=O)N[C@@H](CCCN=C(N)N)C(=O)N[C@@H](Cc2ccc(O)cc2)C(N)=O)NC(=O)[C@@H]2CCCN2C(=O)[C@H](NC(=O)[C@@H](N)[C@@H](C)CC)CCC(=O)NC[C@H](C(=O)N[C@@H](Cc2ccc(O)cc2)C(=O)N[C@@H](CCCN=C(N)N)C(=O)N[C@@H](CC(C)C)C(=O)N[C@@H](CCCN=C(N)N)C(=O)N[C@@H](Cc2ccc(O)cc2)C(N)=O)NC(=O)[C@@H]2CCCN2C1=O |  | 0.62 |  |  |  |  | 1.01 |  |  |  |  |  |  | 
CC(C)C[C@H](NC(=O)[C@H](CCCNC(=N)N)NC(=O)[C@H](Cc1ccc(O)cc1)NC(=O)C(N)CCCCC(N)C(=O)N[C@@H](Cc1ccc(O)cc1)C(=O)N[C@@H](CCCNC(=N)N)C(=O)N[C@@H](CC(C)C)C(=O)N[C@@H](CCCNC(=N)N)C(=O)N[C@@H](Cc1ccc(O)cc1)C(N)=O)C(=O)N[C@@H](CCCNC(=N)N)C(=O)N[C@@H](Cc1ccc(O)cc1)C(N)=O (stereo not given in full) |  |  |  |  |  |  |  |  | 0.00106 µM |  |  |  |  | 
CC(C)C[C@H](NC(=O)[C@H](C)NC(=O)[C@H](Cc1ccc(O)cc1)NC(=O)CCCCCCC(=O)N[C@@H](Cc1ccc(O)cc1)C(=O)N[C@@H](C)C(=O)N[C@@H](CC(C)C)C(=O)N[C@@H](CCCNC(=N)N)C(=O)N[C@@H](Cc1ccc(O)cc1)C(N)=O)C(=O)N[C@@H](CCCNC(=N)N)C(=O)N[C@@H](Cc1ccc(O)cc1)C(N)=O (I: YALRY-NH2 / II: YALRY-NH2; linker I:N-II:N via Suberoyl) |  |  |  |  |  |  |  | 0.55 µM | > 3 µM | > 3 µM | > 3 µM | > 3 µM | > 10 µM | 
CC(C)C[C@H](NC(=O)[C@H](C)NC(=O)[C@H](Cc1ccc(O)cc1)NC(=O)CCCCCCC(=O)N[C@@H](Cc1ccc(O)cc1)C(=O)N[C@@H](CCCNC(=N)N)C(=O)N[C@@H](CC(C)C)C(=O)N[C@@H](CCCNC(=N)N)C(=O)N[C@@H](Cc1ccc(O)cc1)C(N)=O)C(=O)N[C@@H](CCCNC(=N)N)C(=O)N[C@@H](Cc1ccc(O)cc1)C(N)=O (I: YALRY-NH2 / II: YRLRY-NH2; linker I:N-II:N via Suberoyl) |  | 0.85 |  |  |  |  | 0.98 | 0.22 µM | 0.012 µM | 0.29 µM | 1.4 µM | 0.16 µM | > 3 µM | 
CC(C)C[C@H](NC(=O)[C@H](CCCNC(=N)N)NC(=O)[C@H](Cc1ccc(O)cc1)NC(=O)[C@@H](N)CCCC[C@H](N)C(=O)N[C@@H](Cc1ccc(O)cc1)C(=O)N[C@@H](CCCNC(=N)N)C(=O)N[C@@H](CC(C)C)C(=O)N[C@@H](CCCNC(=N)N)C(=O)N[C@@H](Cc1ccc(O)cc1)C(N)=O)C(=O)N[C@@H](CCCNC(=N)N)C(=O)N[C@@H](Cc1ccc(O)cc1)C(N)=O |  | 0.78 |  |  |  |  | 1.07 | 2.1 µM | 0.0023 µM | 0.018 µM | 0.93 µM | 0.019 µM | 0.95 µM | 0.017 µM
CC(C)C[C@H](NC(=O)[C@H](CCCNC(=N)N)NC(=O)[C@H](Cc1ccc(O)cc1)NC(=O)CCCCCCC(=O)N[C@@H](Cc1ccc(O)cc1)C(=O)N[C@@H](CCCNC(=N)N)C(=O)N[C@@H](CC(C)C)C(=O)N[C@@H](C)C(=O)N[C@@H](Cc1ccc(O)cc1)C(N)=O)C(=O)N[C@@H](C)C(=O)N[C@@H](Cc1ccc(O)cc1)C(N)=O (I: YRLAY-NH2 / II: YRLAY-NH2; linker I:N-II:N via Suberoyl) |  |  |  |  |  |  |  | > 10 µM | > 3 µM |  | > 10 µM | > 3 µM | > 10 µM | 
CC(C)C[C@H](NC(=O)[C@H](CCCNC(=N)N)NC(=O)[C@H](Cc1ccc(O)cc1)NC(=O)CCCCCCC(=O)N[C@@H](Cc1ccc(O)cc1)C(=O)N[C@@H](CCCNC(=N)N)C(=O)N[C@@H](CC(C)C)C(=O)N[C@@H](CCCNC(=N)N)C(=O)N[C@@H](Cc1ccc(O)cc1)C(N)=O)C(=O)N[C@@H](C)C(=O)N[C@@H](Cc1ccc(O)cc1)C(N)=O (I: YRLAY-NH2 / II: YRLRY-NH2; linker I:N-II:N via Suberoyl) |  | 0.85 |  |  |  |  | 0.99 | 0.46 µM | 0.011 µM | 0.31 µM | 1.6 µM | 0.15 µM | > 3 µM | 
CC(C)C[C@H](NC(=O)[C@H](CCCNC(=N)N)NC(=O)[C@H](Cc1ccc(O)cc1)NC(=O)CCCCCCC(=O)N[C@@H](Cc1ccc(O)cc1)C(=O)N[C@@H](CCCNC(=N)N)C(=O)N[C@@H](CC(C)C)C(=O)N[C@@H](CCCNC(=N)N)C(=O)N[C@@H](Cc1ccc(O)cc1)C(N)=O)C(=O)N[C@@H](CCCNC(=N)N)C(=O)N[C@@H](Cc1ccc(O)cc1)C(N)=O (I: YRLRY-NH2 / II: YRLRY-NH2; linker I:N-II:N via Suberoyl) |  | 0.73 |  |  |  |  | 0.93 | 0.28 µM | 0.0035 µM | 0.049 µM | 0.72 µM | 0.086 µM | 1.7 µM | 
